Assay results of several laboratories.
Lines come from different studies, so protocols differ.
Sample: plasma

CNC(=O)n1ccc2cc(Oc3ccnc(NC(=O)c4ccc(C5CCN(CCO)CC5)cc4)c3)c(OCCOC)cc21 — Cmax (human; oral; 35 mg; single dose, fed, healthy volunteers): 6.81 ng/mL
COc1ccc([C@@H](O)c2cc(-c3ncnc4cc(N5CCOCC5)ccc34)c(F)cc2Cl)nn1 — Cmax (human; oral; 200 mg; single dose, patients): 854 ng/mL
N[C@@H]1c2cccnc2[C@H](OC(=O)N2CCC(n3c(=O)[nH]c4ncccc43)CC2)CC[C@H]1c1cccc(F)c1F — Cmax (human; oral; 75 mg; single dose): 923 ng/mL
CN1CC[C@@H](c2c(O)cc(O)c3c(=O)cc(-c4ccc(C(F)(F)F)cc4Cl)oc23)[C@@H]1CO — Cmax (human; oral; 150 mg; patients): 245 ng/mL
Cn1cc(Nc2nc(N)nc(-c3cccc(-n4ccc5cc(C6CC6)cc(F)c5c4=O)c3CO)n2)cn1 — Cmax (human; oral; 5 mg; single dose, fasted, suspension): 28.6 ng/mL
Cc1ccc(C(=O)Nc2ccc(CN3CCN(C)CC3)c(C(F)(F)F)c2)cc1C#Cc1cnc2[nH]ncc2c1 — Cmax (human; oral; 20 mg; single dose, fed, healthy volunteers): 5.02 ng/mL
CC(=O)N[C@H]1CC[C@H](NC(=O)CN2CCN(c3nncc(-c4ccc(C)cc4)n3)CC2)CC1 — Cmax (female human; oral; 100 mg; single dose, fasted): 1550 ng/mL
NS(=O)(=O)OC[C@@H]1C[C@@H](n2ccc3c(N[C@H]4CCc5ccccc54)ncnc32)C[C@@H]1O — Cmax (human; intravenous; 15 mg/m²; patients): 127 ng/mL
CC(C)n1c(Nc2cccnc2)nc2cnc(Nc3ccc(N4CCN(C)CC4)cc3)nc21 — Cmax (male human; oral; 100 mg; single dose): 45.7 ng/mL
C[C@H](O)C(=O)C1=Nc2c(nc(N)[nH]c2=O)NC1 — Cmax (human; oral; 20 mg/kg; single dose, healthy volunteers): 1.51 ng/mL
Cl.[2H]C([2H])([2H])CC(=O)c1cnc(NC(=O)C2CC2)cc1Nc1cccc(-c2ncn(C([2H])([2H])[2H])n2)c1OC — Cmax (human; oral; 20 mg; multiple doses, once daily, fasted): 132 ng/mL
